ChEMBL document CHEMBL1122368, “Synthesis and antihypertensive activity of some new quinazoline derivatives” (1983)

Columns and labels:
Rattus norvegicus [1] = assay: Hypotensive activity in anesthetized rats, dose that produced a 30% fall in mean blood pressure after 30 minutes; assay type: functional
Summary of the method: (§1)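 Normotensive rats under urethane anaesthesia, arterial pressure recorded, femoral vein cannulated. Dosing iv in rising doses (0.01, 0.1, 1, 10 μmol/kg) at 30-min intervals, 1 mL/kg over 2 min; solvent controls; colonic temperature 38.0 ± 0.3 °C. Fall in pressure read 30 min after injection. ED30 is the dose (μmol/kg) giving a 30% fall in mean blood pressure.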

Rattus norvegicus [2] = assay: Hypotensive activity in anesthetized rats, dose that produced a 30% fall in mean blood pressure; assay type: functional
Summary of the method: as §1, with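 “min; solvent-treated controls. Colonic” for “min; solvent controls; colonic”, “temperature held at” for “temperature”, “°C. Effect” for “°C. Fall in pressure”, “read at its maximum, 1–5” for “read 30”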

Rattus norvegicus [3] = assay: Antihypertensive activity as fall in systolic blood pressure after 3 hr of 10 uM/kg po dosing in Spontaneously hypertensive rats.; assay type: functional, Artery
Summary of the method: (§2)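 Conscious spontaneously hypertensive rats dosed by gavage, about 1 mL/rat. Systolic pressure recorded by tail-cuff after warming the rats 30 min at 36 °C. Fall in systolic BP (mmHg) read versus control values; listed values are significant decreases (p ≤ 0.05), otherwise marked NS. Baseline systolic pressure 175–190 mmHg across experiments.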

Rattus norvegicus [4] = assay: Antihypertensive activity as fall in systolic blood pressure after 1 hr of 10 uM/kg po dosing in Spontaneously hypertensive rats.; assay type: functional, Artery; summary of the method: as §2
Rattus norvegicus [5] = assay: Antihypertensive activity as fall in systolic blood pressure after 1 h of 1 umol/kg po dosing in Spontaneously hypertensive rats.; assay type: functional, Artery; summary of the method: as §2
Rattus norvegicus [6] = assay: Antihypertensive activity as fall in systolic blood pressure after 5 hr of 10 uM/kg po dosing in Spontaneously hypertensive rats.; assay type: functional, Artery; summary of the method: as §2
Rattus norvegicus [7] = assay: Antihypertensive activity as fall in systolic blood pressure after 5 hr of 1 umol/kg po dosing in Spontaneously hypertensive rats.; assay type: functional, Artery; summary of the method: as §2
Rattus norvegicus [8] = assay: Antihypertensive activity as fall in systolic blood pressure after 3 hr of 1 umol/kg po dosing in Spontaneously hypertensive rats.; assay type: functional, Artery; summary of the method: as §2
Rattus norvegicus [9] = assay: Antihypertensive activity as fall in systolic blood pressure after 1 h of 0.3 umol/kg po dosing in Spontaneously hypertensive rats;NS means nonsignificant change in blood pressure.; assay type: functional, organism-based; conditions: Artery; summary of the method: as §2
Rattus norvegicus [10] = assay: Antihypertensive activity as fall in systolic blood pressure after 1 h of 3 umol/kg po dosing in Spontaneously hypertensive rats.; assay type: functional, Artery; summary of the method: as §2
Rattus norvegicus [11] = assay: Antihypertensive activity as fall in systolic blood pressure after 3 h of 0.3 umol/kg po dosing in Spontaneously hypertensive rats.; assay type: functional, Artery; summary of the method: as §2
Rattus norvegicus [12] = assay: Antihypertensive activity as fall in systolic blood pressure after 3 h of 3 umol/kg po dosing in Spontaneously hypertensive rats.; assay type: functional, Artery; summary of the method: as §2
Rattus norvegicus [13] = assay: Antihypertensive activity as fall in systolic blood pressure after 5 h of 0.3 umol/kg po dosing in Spontaneously hypertensive rats.; assay type: functional, Artery; summary of the method: as §2
Rattus norvegicus [14] = assay: Antihypertensive activity as fall in systolic blood pressure after 5 hr of 3 umol/kg po dosing in Spontaneously hypertensive rats.; assay type: functional, Artery; summary of the method: as §2
Rattus norvegicus [15] = assay: Antihypertensive activity as fall in systolic blood pressure after 5 h of 1 umol/kg po dosing in Spontaneously hypertensive rats;NS means nonsignificant change in blood pressure.; assay type: functional, organism-based; conditions: Artery; summary of the method: as §2
Rattus norvegicus [16] = assay: Antihypertensive activity as fall in systolic blood pressure after 1 hr of 10 uM/kg po dosing in Spontaneously hypertensive rats;NS means nonsignificant change in blood pressure.; assay type: functional, organism-based; conditions: Artery; summary of the method: as §2
Rattus norvegicus [17] = assay: Antihypertensive activity as fall in systolic blood pressure after 3 hr of 1 uM/kg po dosing in Spontaneously hypertensive rats.; assay type: functional, Artery; summary of the method: as §2
Rattus norvegicus [18] = assay: Antihypertensive activity as fall in systolic blood pressure after 1 h of 100 umol/kg po dosing in Spontaneously hypertensive rats.; assay type: functional, Artery; summary of the method: as §2
Rattus norvegicus [19] = assay: Antihypertensive activity as fall in systolic blood pressure after 1 hr of 1 uM/kg po dosing in Spontaneously hypertensive rats.; assay type: functional, Artery; summary of the method: as §2
Rattus norvegicus [20] = assay: Antihypertensive activity as fall in systolic blood pressure after 3 hr of 100 umol/kg po dosing in Spontaneously hypertensive rats.; assay type: functional, Artery; summary of the method: as §2
Rattus norvegicus [21] = assay: Antihypertensive activity as fall in systolic blood pressure after 5 h of 100 umol/kg po dosing in Spontaneously hypertensive rats.; assay type: functional, Artery; summary of the method: as §2
Rattus norvegicus [22] = assay: Antihypertensive activity as fall in systolic blood pressure after 5 hr of 1 uM/kg po dosing in Spontaneously hypertensive rats.; assay type: functional, Artery; summary of the method: as §2
Rattus norvegicus [23] = assay: Antihypertensive activity as fall in systolic blood pressure after 1 hr of 100 umol/kg po dosing in Spontaneously hypertensive rats.; assay type: functional, Artery; summary of the method: as §2
Rattus norvegicus [24] = assay: Antihypertensive activity as fall in systolic blood pressure after 3 hr of 1 umol/kg po dosing in Spontaneously hypertensive rats;NS means nonsignificant change in blood pressure.; assay type: functional, organism-based; conditions: Artery; summary of the method: as §2
Rattus norvegicus [25] = assay: Antihypertensive activity as fall in systolic blood pressure after 3 h of 100 umol/kg po dosing in Spontaneously hypertensive rats.; assay type: functional, Artery; summary of the method: as §2

SMILES | ED30 (Rattus norvegicus [1]) [µM/kg] | ED30 (Rattus norvegicus [2]) [µM/kg] | also measured
COc1cc2nc(N3CCC(C(O)C4CCCCC4)CC3)nc(N)c2cc1OC.Cl (configuration not stated) | 0.1 | 0.06 | Decrease in SBP (Rattus norvegicus [3]): 30 mmHg; Decrease in SBP (Rattus norvegicus [4]): 25 mmHg; Decrease in SBP (Rattus norvegicus [5]): 12 mmHg; Decrease in SBP (Rattus norvegicus [6]): 38 mmHg; Decrease in SBP (Rattus norvegicus [7]): 19 mmHg; Decrease in SBP (Rattus norvegicus [8]): 17 mmHg
CCOC(=O)C1CCCN(c2nc(N)c3cc(OC)c(OC)cc3n2)C1.Cl (stereo in doubt; 6cc) |  | 0.2 | 
COc1cc2nc(N3CCC(C(=O)OCC(C)(C)C)CC3)nc(N)c2cc1OC.Cl | 2 | 0.03 | 
COc1cc2nc(N3CCC(C(N)=O)CC3)nc(N)c2cc1OC.Cl | 0.8 | 0.1 | 
COc1cc2nc(N3CCC(C(=O)C4CCCC4)CC3)nc(N)c2cc1OC.Cl | 0.09 | 0.06 | Decrease in SBP (Rattus norvegicus [3]): 54 mmHg; Decrease in SBP (Rattus norvegicus [9]): Not significant; Decrease in SBP (Rattus norvegicus [4]): 45 mmHg; Decrease in SBP (Rattus norvegicus [5]): 18 mmHg; Decrease in SBP (Rattus norvegicus [10]): 34 mmHg; Decrease in SBP (Rattus norvegicus [11]): 11 mmHg; Decrease in SBP (Rattus norvegicus [12]): 34 mmHg; Decrease in SBP (Rattus norvegicus [13]): 11 mmHg; Decrease in SBP (Rattus norvegicus [6]): 50 mmHg; Decrease in SBP (Rattus norvegicus [14]): 35 mmHg; Decrease in SBP (Rattus norvegicus [7]): 21 mmHg; Decrease in SBP (Rattus norvegicus [8]): 20 mmHg
COc1cc2nc(N3CCCC(C(=O)N4CCCC4)C3)nc(N)c2cc1OC.Cl (stereo in doubt; 6ii) | 15 | 10 | 
CCCCC(=O)C1CCN(c2nc(N)c3cc(OC)c(OC)cc3n2)CC1.Cl | 0.06 | 0.03 | Decrease in SBP (Rattus norvegicus [3]): 36 mmHg; Decrease in SBP (Rattus norvegicus [4]): 40 mmHg; Decrease in SBP (Rattus norvegicus [5]): 13 mmHg; Decrease in SBP (Rattus norvegicus [6]): 27 mmHg; Decrease in SBP (Rattus norvegicus [15]): Not significant; Decrease in SBP (Rattus norvegicus [8]): 14 mmHg
COc1cc2nc(N3CCC(C(=O)N4CCCCCC4)CC3)nc(N)c2cc1OC.Cl | 0.05 | 0.01 | 
COc1cc2nc(N3CCC(C(=O)C4CCCCC4)CC3)nc(N)c2cc1OC.Cl | 0.1 | 0.07 | Decrease in SBP (Rattus norvegicus [3]): 54 mmHg; Decrease in SBP (Rattus norvegicus [16]): Not significant; Decrease in SBP (Rattus norvegicus [5]): 15 mmHg; Decrease in SBP (Rattus norvegicus [6]): 51 mmHg; Decrease in SBP (Rattus norvegicus [15]): Not significant; Decrease in SBP (Rattus norvegicus [8]): 20 mmHg
COc1cc2nc(N3CCC(Cc4ccccc4)CC3)nc(N)c2cc1OC.Cl | 0.07 | 0.06 | 
COc1cc2nc(N3CCC(C(=O)c4cccs4)CC3)nc(N)c2cc1OC.Cl | 6 | 0.2 | 
COc1cc2nc(N3CCC(C(=O)N4C(C)CCC4C)CC3)nc(N)c2cc1OC.Cl (configuration not stated) | 0.2 | 0.08 | 
COc1cc2nc(N3CCC(C(C)O)CC3)nc(N)c2cc1OC.Cl (configuration not stated) | 0.7 | 0.5 | 
COc1cc2nc(N3CCC(C(=O)N4CCCC4)CC3)nc(N)c2cc1OC.Cl | 0.4 | 0.2 | 
COc1cc2nc(N3CCC(C(=O)NC(C)(C)C)CC3)nc(N)c2cc1OC.Cl | 1 | 0.08 | 
CCCCC(O)C1CCN(c2nc(N)c3cc(OC)c(OC)cc3n2)CC1.Cl (configuration not stated) | 0.7 | 0.1 | 
COc1cc2nc(N3CCC(C(=O)N4CCCCC4C)CC3)nc(N)c2cc1OC.Cl (configuration not stated) | 0.9 | 0.1 | 
CCC(=O)C1CCN(c2nc(N)c3cc(OC)c(OC)cc3n2)CC1.Cl | 30 | 5 | 
COc1cc2nc(N3CCC(C(=O)N4CCCCC4)CC3)nc(N)c2cc1OC.Cl | 0.08 | 0.02 | 
CCOC(=O)C1CCN(c2nc(N)c3cc(OC)c(OC)cc3n2)CC1.Cl | 30 | 0.3 | 
COc1cc2nc(N3CCN(C(=O)c4ccco4)CC3)nc(N)c2cc1OC [PRAZOSIN] | 0.03 | 0.01 | Decrease in SBP (Rattus norvegicus [3]): 36 mmHg; Decrease in SBP (Rattus norvegicus [17]): 30 mmHg; Decrease in SBP (Rattus norvegicus [18]): 38 mmHg; Decrease in SBP (Rattus norvegicus [4]): 38 mmHg; Decrease in SBP (Rattus norvegicus [19]): 29 mmHg; Decrease in SBP (Rattus norvegicus [20]): 30 mmHg; Decrease in SBP (Rattus norvegicus [21]): 26 mmHg; Decrease in SBP (Rattus norvegicus [6]): 34 mmHg; Decrease in SBP (Rattus norvegicus [22]): 26 mmHg
CCOC(=O)C1CCCN(c2nc(N)c3cc(OC)c(OC)cc3n2)C1.Cl (stereo in doubt; 6c) | 20 | 0.8 | 
COc1cc2nc(N3CCC(C(=O)N4C(C)CCCC4C)CC3)nc(N)c2cc1OC.Cl (configuration not stated) | 0.2 | 0.08 | 
COc1cc2nc(N3CCC(C(=O)N4CCCCCCC4)CC3)nc(N)c2cc1OC.Cl | 0.05 | 0.02 | Decrease in SBP (Rattus norvegicus [3]): 29 mmHg; Decrease in SBP (Rattus norvegicus [23]): 52 mmHg; Decrease in SBP (Rattus norvegicus [4]): 29 mmHg; Decrease in SBP (Rattus norvegicus [5]): 11 mmHg; Decrease in SBP (Rattus norvegicus [24]): Not significant; Decrease in SBP (Rattus norvegicus [21]): 83 mmHg; Decrease in SBP (Rattus norvegicus [6]): 26 mmHg; Decrease in SBP (Rattus norvegicus [15]): Not significant; Decrease in SBP (Rattus norvegicus [25]): 66 mmHg
COc1cc2nc(N3CCC(C(O)C4CCCC4)CC3)nc(N)c2cc1OC.Cl (configuration not stated) | 0.7 | 0.1 | 
COc1cc2nc(N3CCCC(C(=O)N4CCCC4)C3)nc(N)c2cc1OC.Cl (stereo in doubt; 6i) | 30 | 12 | 
COc1cc2nc(N3CCC(C(=O)N4CCC4)CC3)nc(N)c2cc1OC.Cl | 0.4 | 0.07 | 
COc1cc2nc(N3CCC(C)CC3)nc(N)c2cc1OC.Cl |  | 0.08 | 
